Data reported in ChEMBL document CHEMBL4477193, “The Natural Product Essramycin and Three of Its Isomers Are Devoid of Antibacterial Activity” (J Nat Prod, 2016).
The source made the active and inactive calls.

Key:
Assay type in all cases: functional, organism-based
[1] = test system: Acinetobacter baumannii; test: Antibacterial activity against Acinetobacter baumannii ATCC 17961 up to 128 ug/ml after 16 to 20 hrs by broth microdilution assay
How it was run: (§1)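 MIC testing across a concentration series whose top concentration was 128 μg/mL. The E. faecium strain is NCTC 7171 (ATCC 19734). The testing method follows an earlier report.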

[2] = test system: Enterococcus faecium; test: Antibacterial activity against Enterococcus faecium ATCC 19734 up to 128 ug/ml after 16 to 20 hrs by broth microdilution assay; how it was run: as §1
[3] = test system: Staphylococcus aureus; test: Antibacterial activity against Staphylococcus aureus ATCC 29213 up to 128 ug/ml after 16 to 20 hrs by broth microdilution assay; how it was run: as §1
[4] = test system: Pseudomonas aeruginosa; test: Antibacterial activity against Pseudomonas aeruginosa ATCC 27853 up to 128 ug/ml after 16 to 20 hrs by broth microdilution assay; how it was run: as §1
[5] = test system: Escherichia coli; test: Antibacterial activity against Escherichia coli ATCC 25922 up to 128 ug/ml after 16 to 20 hrs by broth microdilution assay; how it was run: as §1
[6] = test system: Klebsiella aerogenes; test: Antibacterial activity against Enterobacter aerogenes ATCC 35029 up to 128 ug/ml after 16 to 20 hrs by broth microdilution assay; how it was run: as §1
[7] = test system: Klebsiella pneumoniae; test: Antibacterial activity against Klebsiella pneumoniae ATCC 700603 up to 128 ug/ml after 16 to 20 hrs by broth microdilution assay; how it was run: as §1

Measured: Activity

Cc1cc(=O)n2nc(CC(=O)c3ccccc3)nc2[nH]1
inactive: [1] | [2] | [3] | [4] | [5] | [6] | [7]

Cc1cc(=O)[nH]c2nc(CC(=O)c3ccccc3)nn12
inactive: [1] | [2] | [3] | [4] | [5] | [6] | [7]

Cc1cc(=O)[nH]c2nnc(CC(=O)c3ccccc3)n12
inactive: [1] | [2] | [3] | [4] | [5] | [6] | [7]

Cc1cc(=O)n2c(CC(=O)c3ccccc3)nnc2[nH]1
inactive: [1] | [2] | [3] | [4] | [5] | [6] | [7]
